Experiment [1] has as its target T1, Alpha-1B adrenergic receptor (Rattus norvegicus) (UniProt P15823).
T1 sequence (whole entry): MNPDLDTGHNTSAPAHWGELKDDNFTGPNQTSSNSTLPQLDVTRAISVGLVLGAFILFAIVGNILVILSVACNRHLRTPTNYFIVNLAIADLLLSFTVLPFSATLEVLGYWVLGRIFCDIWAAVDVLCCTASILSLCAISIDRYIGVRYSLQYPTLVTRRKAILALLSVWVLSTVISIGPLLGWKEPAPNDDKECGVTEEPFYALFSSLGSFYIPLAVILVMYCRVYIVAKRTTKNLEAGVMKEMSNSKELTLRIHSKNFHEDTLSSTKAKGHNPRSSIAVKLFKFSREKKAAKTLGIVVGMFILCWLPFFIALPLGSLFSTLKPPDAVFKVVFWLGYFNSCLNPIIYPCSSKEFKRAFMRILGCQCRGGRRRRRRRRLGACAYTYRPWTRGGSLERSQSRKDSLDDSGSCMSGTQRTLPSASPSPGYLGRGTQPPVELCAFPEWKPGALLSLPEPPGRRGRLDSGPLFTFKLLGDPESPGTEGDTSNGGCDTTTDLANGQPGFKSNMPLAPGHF
As to conditions: Spleen.

The target in experiment [2] is T2, Alpha-1A adrenergic receptor (Rattus norvegicus) (UniProt P43140).
T2 sequence (whole entry): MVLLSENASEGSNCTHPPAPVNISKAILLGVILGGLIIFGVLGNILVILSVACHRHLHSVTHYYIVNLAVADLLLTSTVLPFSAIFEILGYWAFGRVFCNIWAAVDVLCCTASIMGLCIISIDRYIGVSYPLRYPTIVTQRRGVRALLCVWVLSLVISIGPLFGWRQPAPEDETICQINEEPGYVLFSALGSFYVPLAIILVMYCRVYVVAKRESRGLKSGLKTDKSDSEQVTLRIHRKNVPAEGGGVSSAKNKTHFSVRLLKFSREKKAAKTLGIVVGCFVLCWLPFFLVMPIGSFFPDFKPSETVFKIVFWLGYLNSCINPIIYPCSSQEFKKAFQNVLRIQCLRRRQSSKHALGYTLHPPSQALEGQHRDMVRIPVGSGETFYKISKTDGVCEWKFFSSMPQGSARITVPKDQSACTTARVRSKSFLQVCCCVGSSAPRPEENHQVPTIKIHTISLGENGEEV

In experiment [3] the target is T3, Alpha-1D adrenergic receptor (Rattus norvegicus) (UniProt P23944).
T3 sequence (whole entry): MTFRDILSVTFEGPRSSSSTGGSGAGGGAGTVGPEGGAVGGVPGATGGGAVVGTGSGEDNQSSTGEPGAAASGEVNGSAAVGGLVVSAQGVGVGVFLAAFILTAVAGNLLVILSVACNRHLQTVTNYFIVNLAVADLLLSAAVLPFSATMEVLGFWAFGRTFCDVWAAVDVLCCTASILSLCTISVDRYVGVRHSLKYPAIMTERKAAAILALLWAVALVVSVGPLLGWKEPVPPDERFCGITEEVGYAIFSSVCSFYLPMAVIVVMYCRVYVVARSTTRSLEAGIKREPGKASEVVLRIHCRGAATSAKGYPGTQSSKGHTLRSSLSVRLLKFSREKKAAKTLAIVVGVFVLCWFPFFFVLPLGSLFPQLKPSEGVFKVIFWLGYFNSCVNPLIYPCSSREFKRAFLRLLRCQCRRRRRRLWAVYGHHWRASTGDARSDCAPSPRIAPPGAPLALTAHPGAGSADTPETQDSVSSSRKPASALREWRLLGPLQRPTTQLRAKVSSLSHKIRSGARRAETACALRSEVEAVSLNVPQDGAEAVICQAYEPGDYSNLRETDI
The settings on record: Thoracic aorta.

Experiment [4] concerns the target T4, Alpha-1A adrenergic receptor (Rattus norvegicus, UniProt P43140).
T4 sequence (P43140 whole entry): T2 sequence (whole entry)
Put plainly: Antagonist affinity [non competitive (irreversible)] at alpha-1A-adrenoceptors on isolated prostatic Vas deferens from rat. It is filed as functional. In outline: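 Rat vas deferens prostatic portion, equilibrated 60 min with washes every 15 min, primed twice with 10 µM noradrenaline, then a basal noradrenaline concentration-response curve (solutions with 0.05% Na₂S₂O₅). Antagonist 30 min, then 30 min washing, then a new curve. Maximal-response decrease expressed as % of control; IC50 read graphically from % inhibition vs log molar concentration, given as pIC50 ± SE.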

Experiment [5] deals with T5, Alpha-1B adrenergic receptor (Rattus norvegicus, UniProt P15823).
T5 sequence (P15823 whole entry): T1 sequence (whole entry)
Description: Antagonist affinity [non competitive (irreversible)] at alpha-1B-adrenoceptors on isolated spleen from rat. It is filed as functional, tissue-based. In outline: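 Isolated rat spleen contracted by (-)-phenylephrine, measured isometrically. Cumulative curves run at 30 min intervals, the second taken as control. Antagonist incubated 30 min, washed 30 min, then a new curve. Loss of maximal response expressed as % of control; IC50 estimated from % inhibition vs log molar concentration plots, reported as pIC50 ± SE of n experiments.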

Usually pKb stands for the Kb on a negative log10 scale, so that one unit is a factor of ten. Read a low pKb as a large Kb. For `COc1cc2nc(N3CCN(C(=O)c4ccccc4C(F)(F)F)CC3)nc(N)c2cc1OC`, the pKb in experiment [1] turned out to be 6.55; in experiment [2] it was 6.43; in experiment [3] it was 8.31.

Turning to `COc1cc2nc(N3CCN(C(=O)c4ccccc4C)CC3)nc(N)c2cc1OC`, the pKb in experiment [1] was 7.33; in experiment [2], 6.97; in experiment [3] it was 7.99.

As to `COc1cc2nc(N3CCN(C(=O)c4ccccc4CNCCCCCCNCCCCCCNCCCCCCNCc4ccccc4C(=O)N4CCN(c5nc(N)c6cc(OC)c(OC)cc6n5)CC4)CC3)nc(N)c2cc1OC`, the values for the pKb in experiment [1], in experiment [2] and in experiment [3] were 6.8, 7.74 and 7.94, respectively.

Turning to `COc1cc2nc(N3CCN(C(=O)c4cccc(CNCCCCCCNCCCCCCNCCCCCCNCc5cccc(C(=O)N6CCN(c7nc(N)c8cc(OC)c(OC)cc8n7)CC6)c5)c4)CC3)nc(N)c2cc1OC`, the pKb stood at 6.5 in experiment [1], 7.29 in experiment [2] and 7.43 in experiment [3].

For `COc1cc2nc(N3CCN(C(=O)c4cccc(C(F)(F)F)c4)CC3)nc(N)c2cc1OC`, the pKb in experiment [1] turned out to be 7.16; in experiment [2], 7.49; in experiment [3] it was 8.38.

Consider `COc1cc2nc(N3CCN(C(=O)c4ccccc4)CC3)nc(N)c2cc1OC`, for which the pKb in experiment [1] came to 7.44; in experiment [2] it was 7.66; in experiment [3] it was 8.86.

What is called IC50 is the concentration that inhibits the measured activity by half. A high value points to lower potency. With `COc1cc2nc(N3CCN(C(=O)c4ccccc4CNCCCCCCNCCSSCCNCCCCCCNCc4ccccc4C(=O)N4CCN(c5nc(N)c6cc(OC)c(OC)cc6n5)CC4)CC3)nc(N)c2cc1OC`, the IC50 in experiment [4] is 5.01 µM; in experiment [5] it was 5.13 µM.

For the compound `COc1cc2nc(N(C)CCCCCCN(C)C(=O)c3ccccc3CNCCCCCCNCCCCCCNCCCCCCNCc3ccccc3C(=O)N(C)CCCCCCN(C)c3nc(N)c4cc(OC)c(OC)cc4n3)nc(N)c2cc1OC`, the pKb in experiment [1] came to 7.22; in experiment [2], 8.17; in experiment [3], 8.47.

As to `COc1cccc(C(=O)N2CCN(c3nc(N)c4cc(OC)c(OC)cc4n3)CC2)c1`, the pKb in experiment [1] stood at 7.84; in experiment [2] it was 7.87; in experiment [3], 7.46.

In the case of `COc1cc2nc(N3CCN(C(=O)c4ccc(CNCCCCCCNCCCCCCNCCCCCCNCc5ccc(C(=O)N6CCN(c7nc(N)c8cc(OC)c(OC)cc8n7)CC6)cc5)cc4)CC3)nc(N)c2cc1OC`, the pKb stood at 7.16 in experiment [1], 6.97 in experiment [2] and 7.47 in experiment [3].

For the compound `COc1cc2nc(N(C)CCCCCCN(C)C(=O)c3ccc(CNCCCCCCNCCSSCCNCCCCCCNCc4ccc(C(=O)N(C)CCCCCCN(C)c5nc(N)c6cc(OC)c(OC)cc6n5)cc4)cc3)nc(N)c2cc1OC`, the IC50 was 4.68 µM in experiment [4] and 2.14 µM in experiment [5].

For `COc1cc2nc(N3CCN(C(=O)c4ccccc4OC)CC3)nc(N)c2cc1OC`, the pKb in experiment [1] came out at 6.77; in experiment [2], 7.34; in experiment [3], 7.76.

Take `COc1cc2nc(N(C)CCCCCCN(C)C(=O)c3ccccc3CNCCCCCCNCCSSCCNCCCCCCNCc3ccccc3C(=O)N(C)CCCCCCN(C)c3nc(N)c4cc(OC)c(OC)cc4n3)nc(N)c2cc1OC`: the IC50 in experiment [4] and in experiment [5] was 1.86 µM throughout.

For `COc1cc2nc(N3CCN(C(=O)c4ccco4)CC3)nc(N)c2cc1OC`, the pKb in experiment [2] was determined as 8.99; in experiment [3], 9.71.

As for `COc1cc2nc(N(C)CCCCCCN(C)C(=O)c3ccc(CNCCCCCCNCCCCCCNCCCCCCNCc4ccc(C(=O)N(C)CCCCCCN(C)c5nc(N)c6cc(OC)c(OC)cc6n5)cc4)cc3)nc(N)c2cc1OC`, the pKb came out at 7.56 in experiment [1], 8.53 in experiment [2] and 7.9 in experiment [3].

For `COc1cc2nc(N3CCN(C(=O)c4cccc(C=O)c4)CC3)nc(N)c2cc1OC`, the pKb in experiment [1] was 6.92; in experiment [2] it was 7.79; in experiment [3], 8.07.

Turning to `COc1ccc(C(=O)N2CCN(c3nc(N)c4cc(OC)c(OC)cc4n3)CC2)cc1`, the pKb was determined as 7.74 in experiment [1], 8.46 in experiment [2] and 8.98 in experiment [3].

Turning to `COc1cc2nc(N3CCN(C(=O)c4cccc(C)c4)CC3)nc(N)c2cc1OC`, the results for the pKb in experiment [1], in experiment [2] and in experiment [3] were 8.12, 8.49 and 9.12, respectively.

With `COc1cc2nc(N3CCN(C(=O)c4ccc(C(F)(F)F)cc4)CC3)nc(N)c2cc1OC`, the pKb in experiment [1] is 7.45; in experiment [2] it was 7.43; in experiment [3], 8.31.

`COc1cc2nc(N3CCN(C(=O)c4ccc(C=O)cc4)CC3)nc(N)c2cc1OC`: the pKb was 6.95 in experiment [1], 7.59 in experiment [2] and 8.38 in experiment [3].

Regarding `COc1cc2nc(N(C)CCCCCCN(C)C(=O)c3cccc(CNCCCCCCNCCCCCCNCCCCCCNCc4cccc(C(=O)N(C)CCCCCCN(C)c5nc(N)c6cc(OC)c(OC)cc6n5)c4)c3)nc(N)c2cc1OC`, the pKb worked out at 7.41 in experiment [1], 8.48 in experiment [2] and 9.3 in experiment [3].

As to `COc1cc2nc(N3CCN(C(=O)c4ccc(CNCCCCCCNCCSSCCNCCCCCCNCc5ccc(C(=O)N6CCN(c7nc(N)c8cc(OC)c(OC)cc8n7)CC6)cc5)cc4)CC3)nc(N)c2cc1OC`, the figures for the IC50 in experiment [4] and in experiment [5] were 2 µM and 41.7 µM, respectively.

Consider `COc1cc2nc(N3CCN(C(=O)c4cccc(CNCCCCCCNCCSSCCNCCCCCCNCc5cccc(C(=O)N6CCN(c7nc(N)c8cc(OC)c(OC)cc8n7)CC6)c5)c4)CC3)nc(N)c2cc1OC`, for which the IC50 in experiment [4] was 3.89 µM; in experiment [5] it was 55 µM.

In the case of `COc1cc2nc(N3CCN(C(=O)c4ccccc4C=O)CC3)nc(N)c2cc1OC`, the pKb in experiment [1] was found to be 6.5; in experiment [2], 6.94; in experiment [3], 7.56.

Consider `COc1cc2nc(N(C)CCCCCCN(C)C(=O)c3cccc(CNCCCCCCNCCSSCCNCCCCCCNCc4cccc(C(=O)N(C)CCCCCCN(C)c5nc(N)c6cc(OC)c(OC)cc6n5)c4)c3)nc(N)c2cc1OC`, for which the results for the IC50 in experiment [4] and in experiment [5] were 0.0457 µM and 1.74 µM, respectively.

Turning to `COc1cc2nc(N3CCN(C(=O)c4ccc(C)cc4)CC3)nc(N)c2cc1OC`, the pKb in experiment [1] worked out at 7.67; in experiment [2] it was 7.96; in experiment [3] it was 8.91.
